Experimental data taken from ChEMBL document CHEMBL5335782, “Discovery of new imidazotetrazinones with potential to overcome tumor resistance” (Eur J Med Chem, 2023).
One block for each compound: values may come before it. The source made the active and inactive calls. The calls are words filed in the database; no cut-off is given here.

Assays:
[1] = Antiproliferative activity against MGMT-expressing human U373M cells assessed as inhibition of cell growth measured after […] by MTT assay; format: functional
Summary of the method: (§1)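 Cells seeded at 6.5×10^2/well, left overnight, then exposed to vehicle or agent (n = 4-8; final 0.5–1000 μM; DMSO stocks of 50 or 10 mM diluted in medium). MTT read at time of addition and after 6 days at 37 °C, 5% CO₂. MTT 0.4 mg/mL for 4 h, formazan taken up in DMSO, A550. GI50 from non-linear regression; mean ± SD of >3 experiments.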

[2] = Antiproliferative activity against human U373V cells assessed as inhibition of cell growth measured […] by MTT assay; format: functional; summary of the method: as §1
HCT-116 [3] = assay: Antiproliferative activity against MMR-deficient human HCT-116 cells assessed as inhibition of cell growth measured after […] by MTT assay; format: functional; summary of the method: as §1
[4] = Ratio of permeability across dog MDCK cells transfected with MDR1 to permeability across wild type dog MDCK cells; format: ADME, cell-based, Canis lupus familiaris
[5] = Half life in rat liver microsomes in presence of NADPH; format: ADME, Microsome
[6] = Half life in rat plasma; format: ADME, cell-free
[7] = Permeability of the compound assessed as drug recovery measured after 6 hrs by PAMPA assay; format: ADME; details: read-out: Drug recovery
Summary of the method: (§2)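 PAMPA passive-diffusion assay run as contract research under the provider's protocols, with control compounds. After 6 h incubation, permeability (Pe) and percentage recovery determined.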

HCT-116 [8] = assay: Induction of cell cycle arrest in MMR-deficient human HCT-116 cells assessed as accumulation of cells at pre-G1 phase at 20 uM measured after 120 hrs by propidium iodide staining based flow cytometry (Rvb ~5%); format: functional
[9] = Half life in human liver microsomes in absence of NADPH; format: ADME, Microsome
[10] = Intrinsic clearance in rat liver microsomes in absence of NADPH; format: ADME, Microsome; details: read-out: CLH
[11] = Permeability of the compound measured after 6 hrs by PAMPA assay; format: ADME; details: read-out: permeability; summary of the method: as §2
U373M [12] = assay: Inhibition of cell colony formation in MGMT-expressing human U373M cells assessed as reduction in clonogenic survival at >=10 uM incubated for 24 hrs followed by drug removal and incubation in medium for 14 days; format: functional, cell-based
Summary of the method: (§3)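 Clonogenic survival: exponentially growing cells seeded in triplicate at 400 cells/well, attached overnight, then exposed for 24 h to 0, 2, 20 or 50 μM agent. Medium then replaced with drug-free medium for 14 days, or until control colonies held ≥50 cells. Colonies fixed in cold methanol, stained with 0.5% methylene blue, counted, and expressed relative to control. 2–3 experiments.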

[13] = Selectivity ratio of GI50 for cytotoxicity against human MRC5 cells to GI50 for antiproliferative activity against MMR-deficient human HCT-116 cells; format: toxicity, cell-based; details: MRC5 cells versus MMR-deficient HCT-116 cells, read-out: RatioGI50
[14] = Half life of the compound in phosphate buffered saline at pH 7.4 by LC-MS analysis; format: physicochemical
Summary of the method: (§4)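 Half-life in phosphate buffers at pH 5, 6.8 or 7.4 followed by LC-MS; mean of two independent experiments.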

U373V [15] = assay: Inhibition of cell colony formation in human U373V cells assessed as reduction in clonogenic survival at >=10 uM incubated for 24 hrs followed by drug removal and incubation in medium for 14 days; format: functional, cell-based; summary of the method: as §3
HCT-116 [16] = assay: Inhibition of cell colony formation in MMR-deficient human HCT-116 cells assessed as reduction in clonogenic survival at >=10 uM incubated for 24 hrs followed by drug removal and incubation in medium for 14 days; format: functional, cell-based; summary of the method: as §3
[17] = Induction of cell cycle arrest in MGMT-expressing human U373M cells assessed as accumulation of cells at G1 phase at 20 uM measured after 120 hrs by propidium iodide staining based flow cytometry (reference value: 66%); format: functional
[18] = Half life of the compound in phosphate buffered saline at pH 5 by LC-MS analysis; format: physicochemical; summary of the method: as §4
[19] = Stability of the compound in phosphate buffered saline at pH 5.5 by 1H NMR spectroscopy; format: physicochemical; details: buffer
Summary of the method: (§5)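 Half-life followed by ¹H NMR spectroscopy in phosphate buffers at pH 7.4 or 5.5.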

[20] = Intrinsic clearance in human liver microsomes in presence of NADPH; format: ADME, Microsome; details: read-out: CLH
[21] = Half life of the compound in phosphate buffered saline at pH 6.8 by LC-MS analysis; format: physicochemical; summary of the method: as §4
[22] = Half life of the compound in phosphate buffered saline at pH 5.5 by 1H NMR spectroscopic analysis; format: physicochemical; summary of the method: as §5
[23] = Intrinsic clearance in rat liver microsomes in presence of NADPH; format: ADME, Microsome; details: read-out: CLH
[24] = Half life in human plasma; format: ADME, cell-free
[25] = Stability of the compound in phosphate buffered saline at pH 7.4 by 1H NMR spectroscopy; format: physicochemical; details: buffer; summary of the method: as §5
[26] = Half life in rat liver microsomes in absence of NADPH; format: ADME, Microsome
[27] = Induction of cell cycle arrest in MGMT-expressing human U373M cells assessed as accumulation of cells at G2/M phase at 20 uM measured after 120 hrs by propidium iodide staining based flow cytometry; format: functional
[28] = Intrinsic clearance in human liver microsomes in absence of NADPH; format: ADME, Microsome; details: read-out: CLH
[29] = Cytotoxicity against human MRC5 cells assessed as inhibition of cell growth measured after 7 days by MTT assay; format: toxicity, cell-based; details: time 7 day; summary of the method: as §1
[30] = Half life in human liver microsomes in presence of NADPH; format: ADME, Microsome
[31] = Half life of the compound in phosphate buffered saline at pH 7.4 by 1H NMR spectroscopic analysis; format: physicochemical; summary of the method: as §5
[32] = Induction of cell cycle arrest in human U373V cells assessed as accumulation of cells at pre-G1 phase at 100 uM measured after 120 hrs by propidium iodide staining based flow cytometry (reference value: 1%); format: functional
HCT-116 [33] = assay: Induction of cell cycle arrest in MMR-deficient human HCT-116 cells at 100 uM measured after 120 hrs by propidium iodide staining based flow cytometry; format: functional
U373V [34] = assay: Inhibition of cell colony formation in human U373V cells at 20 to 50 uM incubated for 24 hrs followed by drug removal and incubation in medium for 14 days; format: functional, cell-based; details: dose 20-50 µM; summary of the method: as §3
U373M [35] = assay: Induction of cell cycle arrest in MGMT-expressing human U373M cells at 100 uM measured after 120 hrs by propidium iodide staining based flow cytometry; format: functional
[36] = Apparent elimination half life in human plasma
[37] = Apparent elimination half life in human
U373V [38] = assay: Induction of cell cycle arrest in human U373V cells assessed as accumulation of cells at G2/M phase at 100 uM measured after 120 hrs by propidium iodide staining based flow cytometry; format: functional

Compound: C#CCn1nnc2c(-c3nc(-c4ccc(F)cc4)cs3)ncn2c1=O
GI50 [1]: 19.7 µM
GI50 [2]: 27.9 µM
GI50 (HCT-116 [3]): 27.6 µM

Compound: C#CCn1nnc2c(-c3nc(C(F)(F)C(F)(F)F)cs3)ncn2c1=O
GI50 [1]: 25.8 µM
GI50 [2]: 27.1 µM
GI50 (HCT-116 [3]): 27.7 µM

Compound: C#CCn1nnc2c(-c3nc(C4CCC4)cs3)ncn2c1=O
GI50 [1]: 25.5 µM
GI50 [2]: 24.2 µM
GI50 (HCT-116 [3]): 20.3 µM

Compound: C#CCn1nnc2c(-c3nc(CO)cs3)ncn2c1=O
GI50 [1]: 14.8 µM
GI50 [2]: 24.4 µM
GI50 (HCT-116 [3]): 17.8 µM

Compound: Cn1nnc2c(C(N)=O)ncn2c1=O [TEMOZOLOMIDE]
Ratio [4]: 3.21
half-life [5]: > 8 h
half-life [6]: 0.298 h
Activity [32]: 9%
Activity (HCT-116 [33]): inactive
recovery at 6 h [7]: 65.3%
inhibition (U373V [34]): Active
half-life [9]: 1 h
microsomal CLint [10]: < 1 µL/min/mg
Papp at 6 h [11]: 6.3 nm/s
Activity (U373M [35]): inactive
GI50 [1]: 302 µM
selectivity ratio [13]: 1.4
half-life [14]: 2.47 h
GI50 [2]: 51.9 µM
t1/2 [36]: 0.25 h
half-life [37]: 1.8 h
half-life [18]: > 8 h
microsomal CLint [20]: 27.3 µL/min/mg
half-life [21]: 4.02 h
half-life [22]: > 100 h
GI50 (HCT-116 [3]): 291 µM
microsomal CLint [23]: < 1 µL/min/mg
Activity (U373V [38]): Active
half-life [24]: 0.33 h
half-life [26]: > 8 h
microsomal CLint [28]: 23 µL/min/mg
half-life [30]: 0.848 h
half-life [31]: 1.53 h

These reach a lower GI50 (HCT-116 [3]). Values come first.

GI50 (HCT-116 [3]): 16.7 µM
Compound: C#CCn1nnc2c(-c3nc(C(=C)C)cs3)ncn2c1=O
GI50 [1]: 14.2 µM
GI50 [2]: 18.7 µM

Ratio [4]: 1.11
half-life [5]: 0.63 h
half-life [6]: 0.0443 h
recovery at 6 h [7]: 17.5%
half-life [9]: 1.53 h
microsomal CLint [10]: 17.5 µL/min/mg
Papp at 6 h [11]: 31.8 nm/s
half-life [14]: 3.29 h
half-life [18]: > 8 h
Stability [19]: Stable
microsomal CLint [20]: 44 µL/min/mg
half-life [21]: 5.46 h
half-life [22]: 1.07 h
GI50 (HCT-116 [3]): 5.35 µM
microsomal CLint [23]: 37.2 µL/min/mg
half-life [24]: 0.0557 h
Stability [25]: Stable
half-life [26]: 1.32 h
microsomal CLint [28]: 16.4 µL/min/mg
half-life [30]: 0.527 h
half-life [31]: 3 h
Compound: C#CCn1nnc2c(-c3nccs3)ncn2c1=O
Activity (HCT-116 [8]): >60%
inhibition (U373M [12]): Active
GI50 [1]: 4.09 µM
selectivity ratio [13]: > 5
inhibition (U373V [15]): Active
inhibition (HCT-116 [16]): Active
GI50 [2]: 3.59 µM
Activity [17]: 43%
Activity [27]: 21%
GI50 at 168 h [29]: 25 µM

GI50 (HCT-116 [3]): 5.97 µM
Compound: C#CCN/N=N/c1[nH]cnc1-c1nccs1
GI50 [1]: 5.81 µM
GI50 [2]: 7.51 µM

GI50 (HCT-116 [3]): 4.6 µM
Compound: C#CCn1nnc2c(-c3ncc(C)s3)ncn2c1=O
GI50 [1]: 3.99 µM
GI50 [2]: 6.84 µM

GI50 (HCT-116 [3]): 14.8 µM
Compound: C#CCn1nnc2c(-c3nc(CC)cs3)ncn2c1=O
GI50 [1]: 9.67 µM
GI50 [2]: 23.5 µM
